# Bioassay records as filed in PubChem BioAssay.
# CHOP inhibitor – CHOP inhibition in unfolded protein response. CHO-K1 CHOP-promoter luciferase, tunicamycin-induced, 15-18 h. inhibition, % at 10 µM. 220,000 tested, 3.8% active. AID 2732;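 active = compounds that reduced the stress-induced luciferase reporter signal by more than about 70% of percent inhibition, limit read from the data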;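 note: 0% = tunicamycin plus vehicle and 100% = wells without tunicamycin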
# MPTP inh – permeability transition pore inhibition; inhibition, % at 10 µM; 360,000 tested, 1.4% active; isolated mouse mitochondria, Ca2+ swelling absorbance, 30 min;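 active = inhibition of 50% or more, scaled per plate between neutral and stimulator controls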;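 note: 0% = DMSO wells given calcium and 100% = 1 mM EGTA wells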
# GRIN3A LBD mod – NR3A (human) ligand-binding domain modulation; Tm shift relative to glycine control, % at 25 µM; NR3A LBD differential scanning fluorimetry, Tm shift; 0% = protein alone, 100% = glycine-bound protein; 340,000 tested, 2.5% active;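 active = melting temperature shift of at least 10% of the positive control shift, at one fixed dose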
# Tb MetRS inh – blocks T. brucei methionyl-tRNA synthetase activity; purified T. brucei MetRS, ATP depletion, Kinase-Glo luminescence; inhibition, % at 11.9 µM; 360,000 tested, 0.4% active; AID 624268;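 active = inhibition above a per-plate cutoff of the control wells' mean inhibition plus 3 SD, cut at about 5.5% in these data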;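 note: 0% = DMSO wells median and 100% = median of wells with control inhibitor compound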
#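 Test system: purified T. brucei MetRS enzyme. Also added: ATP, methionine and E. coli bulk tRNA substrates. Compound: 11.9 µM single point. Schedule: 15 min enzyme-compound preincubation, 2 h reaction, 10 min detection, 25 °C. Signal: luciferase luminescence of residual ATP, Kinase-Glo. Evaluation: percent inhibition versus plate control medians. Controls: DMSO wells, low control.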
# EBV gp42 block – blocks Epstein-Barr virus glycoprotein 42 binding; Q1HVG2; Fluorescence polarization binding assay, mP read-out; inhibition, % (tested at 21.74 µM); 220,000 tested, 0.42% active; in the data active = inhibition above about 50%
# Target sequence (Q1HVG2 whole entry, looked up): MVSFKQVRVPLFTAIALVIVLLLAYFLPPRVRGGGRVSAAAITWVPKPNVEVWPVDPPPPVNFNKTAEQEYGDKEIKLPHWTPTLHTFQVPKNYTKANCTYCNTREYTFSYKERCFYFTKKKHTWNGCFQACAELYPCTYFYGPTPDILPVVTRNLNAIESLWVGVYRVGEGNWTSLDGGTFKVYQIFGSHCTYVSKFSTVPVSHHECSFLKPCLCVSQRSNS
# WT yeast gro inh – growth inhibition of WT yeast, mitochondrial fusion screen. 190,000 tested, 2.1% active. mitochondrial fusion phenotypic screen, WT strain. inhibition, % at 10 µM; in the data active = inhibition above about 58%; tested in S. cerevisiae
# Active calls of the source: *; . = not tested or not shown. This is a sample that favours compounds with a hit; in the whole collection about 6.4% have one here.
SMILES,CHOP inhibitor,MPTP inh,GRIN3A LBD mod,Tb MetRS inh,EBV gp42 block,WT yeast gro inh
O=C(CCl)c1ccc2c(c1)CCN2C(=O)C1CC1,109*,.,.,.,-3,14
CCOc1ccc2nc(NC(=O)Nc3cccs3)sc2c1,-18,-1,26*,0,-7,32
COc1ccc(/C=N/c2oc(-c3ccccc3)cc2C#N)cc1OC,20,3,37*,-1,-10,14
O=c1c(O)c(-c2ccccc2)oc2cc(O)cc(O)c12,.,5,11*,-3,.,.
O=[N+]([O-])c1cccc2ccc(/C=C/c3ccc(Cl)cc3)nc12,16,-14,21*,-1,-5,24
COc1cc(/C=C2\SC(=Nc3ccc(Cl)c(C(=O)O)c3)NC2=O)c(Br)c(Br)c1O,.,-1,13*,-1,.,.
O=C(Cc1ccccc1)N/N=C/c1cc(Br)cc(Br)c1O,.,3,12*,-1,.,.
CCCC(=O)NC(c1cccs1)c1cc(Cl)c2cccnc2c1O (configuration not stated),75*,2,-5,0,6,0
CN1CCN(/N=C/c2ccc(N(C)c3ccccc3)cc2)CC1,-17,0,0,0,0,-3
Cc1ccc(C)c(NC(=S)Nc2ccc(S(=O)(=O)Nc3ncccn3)cc2)c1,21,20,3,-1,6,19
COc1cc2sc3cc(NCC[C@@H]4CCCN4C)ccc3c(=O)c2cc1OC,.,0,-1,-1,.,.
COc1ccc(C(=O)Nc2cccc(/C=C(\CCC(=O)O)c3nc4ccccc4s3)c2)cc1,83*,4,-6,0,-4,.
CS(=O)(=O)Nc1nnc(CCc2ccccc2)s1,.,1,3,0,.,.
Nc1ccccc1-c1nc2ccccc2[nH]c1=O,.,-1,-2,0,.,.
NC(=O)[C@H]1CC2(CC(c3cccc(NC(=O)COc4ccc(Cl)cc4)c3)=NO2)CN1C(=O)c1ccc(Cl)cc1 (some centres not stated),95*,2,5,0,-9,.
CN1/C(=C\C(=O)CSc2ncn[nH]2)C(C)(C)c2ccccc21,17,2,0,0,-12,12
CCNC(=S)Nc1scc(-c2ccccc2)c1C(=O)OCC,-5,21,-5,-1,-2,37
COc1cccc(N2CCN(C(=O)c3ccc(CS(=O)Cc4ccccc4Cl)o3)CC2)c1 (configuration not stated),.,-2,-1,-1,.,.
COc1ccc2nc(NC(=O)CSc3nnc4n3C(C)(C)Cc3ccccc3-4)sc2c1,-10,6,10*,0,-7,-62
CCOC(=O)c1sc2ccccc2c1OC(=O)c1ccccc1,81*,-6,14*,-1,-3,.
Cc1nn(-c2ccccc2)c(C)c1/C=N/NC(=O)c1cc(C(C)(C)C)[nH]n1,4,0,-1,-1,5,-1
C[C@@H]1CN([C@@H](C)CO)C(=O)c2cc(Br)cnc2O[C@H]1CN(C)C(=O)CN1CCOCC1,.,0,.,1,.,.
Cc1ccc(C(=O)Nc2cc([N+](=O)[O-])ccc2F)s1,-6,0,12*,0,-12,18
Cc1cc(F)ccc1S(=O)(=O)N1CCCOC1CNC(=O)C(=O)NC1CCCCC1 (configuration not stated),.,-1,2,0,.,.
Cn1c(N)c(C(=O)CSc2nnc(-c3cccs3)n2C2CC2)c(=O)[nH]c1=O,.,-2,-1,0,.,.
SMILES,CHOP inhibitor,MPTP inh,GRIN3A LBD mod,Tb MetRS inh,EBV gp42 block,WT yeast gro inh
CCN(CC)C(=O)C1=C(C)N(Cc2ccccc2)C(=O)C(CC(=O)NC2CCCCC2)C1 (configuration not stated),.,0,.,-2,.,.
c1cc2c3c(cccc3c1)NC1(CCC3(CC1)Nc1cccc4cccc(c14)N3)N2,20,0,18*,-1,-3,.
COc1ccc(-c2csc(NC(=O)CSc3nc(C)nc4sc(C(=O)O)c(C)c34)n2)cc1,6,7,-3,-1,65*,.
CC(C)CNC(=O)c1oc2ccccc2c1COc1ccccc1,50,5,-6,0,-20,63*
C/C(=N\Nc1ccccn1)c1ccc(C(C)C)cc1,51,2,2,-1,1,76*
COc1ccccc1C=CC(=O)C=Cc1ccccc1OC,.,4,1,-1,.,.
O=C(O)CCSc1nnc(-c2ccc3c(c2)OCO3)o1,86*,-2,-1,0,-6,-6
CC(c1nccs1)N(C)C(=O)CCc1nnc(Cc2c[nH]c3ccccc23)o1 (configuration not stated),7,1,0,0,4,12
CCOc1ccc(N2C(=O)/C(=C\c3ccc(OC)c(O)c3)S(=O)(=O)C2c2cccc([N+](=O)[O-])c2)cc1 (configuration not stated),2,-3,1,0,-3,22
COc1ccc(OCCNC(=S)Nc2cccc3ccccc23)cc1,28,2,-6,1,-5,60*
COc1cc(/C=N/NC(=O)Nc2cccc3nsnc23)cc(OC)c1OC,84*,4,-2,0,-11,2
CCOc1ccc2[nH]c(C)c(CN(C)C)c(=O)c2c1,10,1,-2,0,-14,11
O=S(=O)(Nc1ccc(-c2nc3ccccc3o2)cc1)c1ccccc1,68,2,2,0,-23,49
Cc1ccc(Cl)cc1N1CCN(S(=O)(=O)N2CCCCC2)CC1,13,1,2,1,-12,73*
COc1ccc(-n2c(SCC(=O)Nc3ccccc3OC)nc(O)c(Cc3ccccc3)c2=O)cc1,.,0,-5,1,.,.
O=C1CCc2cc(NS(=O)(=O)c3ccc(F)cc3)cc3c2N1CC3,.,0,-8,0,.,.
CN(C)c1ccc(N=Nc2ccccc2C(=O)OCC(=O)NC2CCCC2)cc1,-74,1,-23,-2,-13,42
CC(NC(=O)C1CC(=O)N(c2ccc3c(c2)OCCO3)C1)c1ccccc1 (configuration not stated),.,0,.,0,.,.
Cc1ccc2cc(C)c(N3CCN(c4ccccn4)CC3)nc2c1,74*,0,0,-1,-2,39
CN(Cc1ccccc1)S(=O)(=O)c1ccc(C(=O)Nc2nnc(C3CC3)o2)cc1,.,-2,-8,1,-4,74*
COCCSc1nnc(NS(=O)(=O)c2ccc(F)cc2)s1,7,0,0,-1,-17,-1
Fc1ccc(-n2cc(-c3ccccc3)c3c(N4CCOCC4)ncnc32)cc1,70*,0,-7,-1,7,53
Cc1cccc(NC(=O)CN2C(=O)S/C(=C\c3ccc(O)c([N+](=O)[O-])c3)C2=O)c1,13,2,1,2,10,33
O=C(Nc1sc2c(c1C(=O)c1ccc(Cl)cc1)CCCC2)c1cccnc1,79*,5,1,-1,-5,47
Cc1ccc(/C(N)=N/OC(=O)c2ccc3ccccc3c2)cc1,.,0,27*,0,.,.
